# TRPC6 act = activators of mouse TRPC6 channel | B-score at 10 µM | HEK293-TRPC6 membrane potential dye fluorescence; active compounds read high | 310,000 compounds, 0.13% hits | Q61143;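 active means B-score of the integrated fluorescence ratio above library mean plus 3 SD, and starting fluorescence ratio within library mean plus 5 SD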;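 further: higher score means more depolarization so channel activation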
# Target sequence (Q61143 whole entry, looked up): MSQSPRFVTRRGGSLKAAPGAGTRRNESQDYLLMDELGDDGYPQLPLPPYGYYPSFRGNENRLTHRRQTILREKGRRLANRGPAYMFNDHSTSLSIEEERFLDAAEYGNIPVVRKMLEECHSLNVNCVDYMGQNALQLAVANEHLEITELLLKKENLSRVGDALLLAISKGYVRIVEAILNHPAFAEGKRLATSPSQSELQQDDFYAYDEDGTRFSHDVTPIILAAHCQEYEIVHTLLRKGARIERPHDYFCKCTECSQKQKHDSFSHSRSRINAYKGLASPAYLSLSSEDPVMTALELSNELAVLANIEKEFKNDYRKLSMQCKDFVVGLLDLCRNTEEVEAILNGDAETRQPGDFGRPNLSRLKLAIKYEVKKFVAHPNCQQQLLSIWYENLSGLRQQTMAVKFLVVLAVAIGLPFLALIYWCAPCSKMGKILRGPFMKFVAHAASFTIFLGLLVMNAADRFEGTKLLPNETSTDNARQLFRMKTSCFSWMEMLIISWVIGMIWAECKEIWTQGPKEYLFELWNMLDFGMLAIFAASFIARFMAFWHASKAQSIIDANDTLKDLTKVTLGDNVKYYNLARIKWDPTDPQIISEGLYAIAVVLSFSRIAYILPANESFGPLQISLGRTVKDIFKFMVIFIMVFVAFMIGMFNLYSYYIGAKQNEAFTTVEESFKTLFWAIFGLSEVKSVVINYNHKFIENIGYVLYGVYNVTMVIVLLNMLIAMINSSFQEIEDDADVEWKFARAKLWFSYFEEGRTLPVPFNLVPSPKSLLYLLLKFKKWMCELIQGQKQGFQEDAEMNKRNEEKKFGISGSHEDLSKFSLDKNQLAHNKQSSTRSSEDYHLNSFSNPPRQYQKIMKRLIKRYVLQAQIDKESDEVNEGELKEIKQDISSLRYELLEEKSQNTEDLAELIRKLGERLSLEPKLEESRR
# Yeast superoxide = lowers age-related superoxide in aged yeast cells. S. cerevisiae aged cells, superoxide DHE fluorescence; active compounds read low. superoxide response (% of plate mean), % at 10 µM. 330,000 compounds, 0.18% hits;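 active means superoxide response under a set limit, about three screen SD below normal, cut at about 65% in these data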;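 further: yeast aged for seven days with compound at 30 °C before DHE staining; 100% = average MFI of all compound-treated wells on the plate with controls excluded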
# TRPC4 act = activators of mouse TRPC4 channel; HEK293 TRPC4beta/mu-opioid, Fluo4 calcium fluorescence; active compounds read high; B-score at 10 µM; AID 2237; Q9QUQ5; 310,000 compounds, 0.49% hits;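 active means B-score above 5 SD of library B-scores, and initial fluorescence ratio not above library mean plus 5 SD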;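 further: positive B-score marks a calcium rise read as TRPC4 activation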
#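 System – HEK293 cells stably co-expressing mouse TRPC4beta and mu-opioid receptor · Signal – Fluo4 calcium-sensitive dye fluorescence, kinetic, 1 Hz baseline · Benchmarks – buffer (low) and maximal DAMGO (high) · Read-out – B score of integrated fluorescence ratio per well · Incubation – dye loading 45 min room temperature, 110 s kinetic read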
# TRPC6 inh = mouse TRPC6 channel inhibition | HEK293-TRPC6, membrane potential dye, ACh-evoked depolarization; active compounds read low | B-score at 10 µM | AID 2553 | 310,000 compounds, 1.1% hits | Q61143;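 active means B-score under library mean minus 3 SD, initial fluorescence not abnormally high, positive integrated signal ratio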;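 further: B-score derived from integrated fluorescence ratio over the kinetic read; more negative B-score means stronger inhibition of depolarization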
# TRPC4 block = inhibitors of mouse TRPC4 channel | Q9QUQ5 | HEK293 TRPC4beta/mu-opioid, DAMGO-evoked Fluo4 calcium flux; active compounds read low | B-score at 10 µM | 300,000 compounds, 0.39% hits | AID 2247;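 active means B-score over 3 SD under the library average, no early fluorescence shift, positive overall ratio signal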
#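 Material: HEK293 cells with stable TRPC4beta plus mu-opioid receptor expression / Probe or stimulus: DAMGO in two steps, submaximal then maximal / Compound: single concentration per test compound / Technique: kinetic Fluo4 fluorescence imaging of calcium influx / Read-out: per-well B score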
# TRPC4 potent = allosterically enhances the mouse TRPC4 cation channel; 310,000 compounds, 0.42% hits; Q9QUQ5; B-score at 10 µM; AID 2227; HEK293 TRPC4beta/mu-opioid, DAMGO EC20, Fluo-4 Ca2+ flux; active compounds read high;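 active means B-score of calcium response area above 5 SD of library B-scores, with initial fluorescence ratio within 5 SD of library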;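 further: B-score of integrated fluorescence ratio over time as area under calcium response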
# Active calls of the source: *; i = inactive; nt = no result given. A selection: hits, their analogues and other compounds. The true share with any hit is near 2.3%.
SMILES,TRPC6 act,Yeast superoxide,TRPC4 act,TRPC6 inh,TRPC4 block,TRPC4 potent
COc1ccc(C(CNC(=O)c2cncc(Br)c2)N(C)C)cc1 (centres undefined),i,101.8,i,i,nt,i
CCN(CC)CCCN(C(=O)c1cccs1)c1nc(-c2ccc(OC)cc2)cs1,i,103.3,i,i,i,i
Cc1cc(C)nc(NC(N)=NC2CCCCC2)n1,i,105.9,i,i,-9*,i
O=C(Nc1nnc(-c2ccncc2)s1)C1CCCO1 (centres undefined),i,88.8,i,i,i,i
COCC(C)NCc1cccc2ccccc12 (centres undefined),i,121.0,i,i,i,i
COc1cc(CO)ccc1OCc1ccc(Cl)nc1,i,115.5,i,i,i,i
Cc1nnc(NC(=O)c2c(-c3ccccc3Cl)noc2C)s1,i,94.2,i,i,i,i
O=C(c1cccs1)N1CCN(c2ncc(Br)cn2)CC1,i,78.0,175*,i,i,i
Cc1ccc(Nc2ccc(S(=O)(=O)N3CCOCC3)cc2[N+](=O)[O-])cc1C,i,121.2,i,i,i,18*
COc1cccc(/C=C2\SC(=S)N(CC3CCCO3)C2=O)c1 (centres undefined),i,103.2,i,i,-6*,i
Cc1cc(Br)ccc1NC(=O)CN(C)C(=O)CSCc1ccccc1,i,96.5,i,i,i,i
COc1ccc(C(=O)OC2CCCCC2CN(C)C)cc1 (centres undefined),i,87.8,i,i,i,i
Cc1nccn1CCCNC(=O)c1nc(Cn2cc([N+](=O)[O-])cn2)no1,i,91.0,i,i,i,i
Cc1cccc(CN2CCCC(C(=O)c3ccc4c5c(cccc35)CC4)C2)n1 (centres undefined),i,105.0,i,i,i,i
COc1ccccc1C1(CCNC(C)c2cccs2)CCOC(C(C)C)C1 (centres undefined),i,111.1,77*,i,i,i
COc1cc(CN2CCCC(C(=O)c3ccc4c5c(cccc35)CC4)C2)cc(OC)c1O (centres undefined),i,102.3,44*,i,i,i
Cc1ccnc(NC(=O)COC(=O)C23CC4CC(CC(C4)C2)C3)n1,i,102.9,i,i,i,35*
Cc1nn(-c2ccccc2)c(Cl)c1CN(C(=O)CCl)c1ccc(Cl)cc1,i,99.9,i,i,-7*,i
c1ccc2c(c1)nnn2-c1ncnc2sc3c(c12)CCCC3,i,85.7,i,i,-6*,i
O=c1oc2cc(OCc3c(F)cccc3Cl)ccc2cc1-c1ccccn1,i,96.3,i,i,i,i
NC(=O)C1CCN(C(=O)CN(c2cccc(Cl)c2)S(=O)(=O)c2ccccc2)CC1,i,117.2,i,i,i,i
Cc1cc(C)n(C(=O)/C(C#N)=N/Nc2cc(Cl)cc(Cl)c2)n1,i,83.2,i,-6.52*,i,i
CC(=O)Nc1ccc(Nc2cc(C)nc3ccccc23)cc1,i,104.4,i,i,i,i
CCOC(=O)C1(Cc2ccccc2)CCN(Cc2ccc(C3CCCCO3)s2)CC1 (centres undefined),i,100.8,i,i,i,i
COc1cc(-c2n[nH]c(=S)n2/N=C/c2cccn2C)cc(OC)c1OC,i,102.7,52*,i,i,i
SMILES,TRPC6 act,Yeast superoxide,TRPC4 act,TRPC6 inh,TRPC4 block,TRPC4 potent
COCCCNC(=O)/C(C#N)=c1\s/c(=C\c2ccccc2OC(F)F)c(=O)n1CCCOC,i,102.6,i,i,i,i
Cc1ccc(C)n1-c1nnc(N2CCC(C(=O)NCCCN3CC(C)CC(C)C3)CC2)s1 (centres undefined),i,93.1,88*,i,i,i
CCN(CC)C(=O)c1ccc2nc3ccccc3nc2c1,i,37.1*,i,i,i,i
CC(=O)OCCCN1C(=O)c2cccc3cc(Br)cc(c23)C1=O,i,102.3,i,i,-6*,i
CCN(CC)CCOC(=O)c1cccc(Cl)c1,i,92.7,i,i,i,i
O=C(Nn1cc(C(=O)Nc2ccc(F)cc2F)c2ccccc2c1=O)c1cnccn1,i,107.7,i,i,i,i
COc1cccc(NC(=O)CN(C)C(=O)CCNC(=O)c2ccccc2Cl)c1,nt,89.6,nt,nt,nt,nt
CCOC(=O)c1cnc2c(OC)cccc2c1Nc1ccc2c(c1)OCCO2,i,57.4*,i,i,i,i
COc1ccc(-c2nnc(NC(=O)c3ccc(S(=O)(=O)N4CCCc5ccccc54)cc3)o2)cc1,i,101.6,i,i,i,i
CCCCNC(=O)c1sc(=S)n2c1[nH]c(=O)c1ccccc12,i,115.5,46*,i,i,i
COc1ccc(C(CNC(=O)c2cccc(NS(=O)(=O)c3ccccc3)c2)N(C)C)cc1 (centres undefined),i,96.8,53*,i,-6*,i
CCN(CC)CCOC(=O)c1cccc(OC)c1,i,102.8,80*,i,i,i
CCN(CC)CCN(C(=O)CN1C(=O)c2ccccc2C1=O)c1nc2cc3c(cc2s1)OCO3,i,104.7,i,-8.72*,i,i
CN(C)S(=O)(=O)c1ccc(Cl)c(C(=O)NC2CCN(Cc3ccccc3)C2)c1 (centres undefined),i,95.8,i,i,i,19*
C(=N\N(Cc1ccccc1)c1ccccc1)/c1cccnc1,i,124.5,i,i,-6*,i
